Source: ChEMBL document CHEMBL1157559, “Synthesis and biological evaluation of novel pyrazolyl-2,4-thiazolidinediones as anti-inflammatory and neuroprotective agents” (Bioorg Med Chem, 2010)
The source made the active and inactive calls. No cut-off for these calls is given here.

Columns and labels:
Rattus norvegicus [1] = experiment: Antiinflammatory activity in Wistar albino rat sub-acute inflammatory model assessed as inhibition of turpentine oil-induced granuloma pouch exudate volume at 20 mg/kg, po 1 hr before turpentine oil challenge for 7 days assessed measured on day 8; format: functional
In short: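 Male rats 120–150 g, five per group. Subcutaneous dorsal pouch made under ether with 2 mL air, then 0.5 mL turpentine oil injected. Compound 20 mg/kg po 1 h before turpentine, then daily for seven days. On day 8 exudate drawn by syringe under anesthesia and volume measured. % inhibition = (Vcontrol − Vtreated)/Vcontrol ×100.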

Rattus norvegicus [2] = experiment: Gastrointestinal toxicity in Wistar albino rat assessed as ulceration at 100 mg/kg/day, po administered twice daily for 3 days; format: organism-based; set-up: route oral; settings: in vivo, 72 h
In short: (§1)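 Male rats 180–200 g, groups of five, fasted 12 h with water available. Compounds given orally as two equal doses at 0 and 12 h, 100 mg/kg per day, for three successive days; vehicle control 1% gum acacia. Rats killed 6 h after last dose. Stomach opened along greater curvature, washed with cold saline and inspected under 3× lens for hyperemia, hemorrhage, erosions or ulcers.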

SH-SY5Y [3] = experiment: Antineurotoxicity in human SH-SY5Y cells assessed as inhibition human THP1 cell supernatant-induced cytotoxicity compound pretreated 24 to 48 hrs to THP1 cells measured after 72 hrs of supernatant addition; format: functional, cell-based
In short: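 THP-1 cells in DMEM-F12 with 5% FBS, pretreated 15 min with compound or DMSO, then stimulated with LPS 0.5 µg/mL plus IFN-γ 150 U/mL for 24 or 48 h. Cell-free supernatant transferred to SH-SY5Y cells plated 24 h earlier. After 72 h, viability by LDH release and MTT. IC50 from curves of at least three independent experiments.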

Rattus norvegicus [4] = experiment: Antiinflammatory activity in Wistar albino rat acute inflammatory model assessed as inhibition of formalin-induced paw edema at 20 mg/kg, po administered 1 hr before formalin challenge measured after 2 hrs by plethysmometer relative to control; format: functional; set-up: scale not given: the % may be the effect or the level left
In short: (§2)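 Male Wistar rats, 180–200 g, groups of five. Test compound 20 mg/kg po; 1 h later 0.1 mL 2% formalin injected subplantar into left hind paw under light ether anesthesia. Paw volume by water plethysmometer at 0 and 1, 2, 3, 4 h after formalin. % inhibition = (Vt−V0)control minus (Vt−V0)treated, divided by (Vt−V0)control ×100. Mean ± SEM, ANOVA with Student–Newman–Keuls.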

Rattus norvegicus [5] = experiment: Antiinflammatory activity in Wistar albino rat acute inflammatory model assessed as inhibition of formalin-induced paw edema at 20 mg/kg, po administered 1 hr before formalin challenge measured after 1 hr by plethysmometer relative to control; format: functional; set-up: scale not given: the % may be the effect or the level left; in short: as §2
Rattus norvegicus [6] = experiment: Antiinflammatory activity in po dosed Wistar albino rat acute inflammatory model assessed as inhibition of formalin-induced paw edema administered 1 hr before formalin challenge measured after 3 hrs by plethysmometer; format: functional
In short: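 Rats dosed orally at 5, 10, 20, 40 and 50 mg/kg body weight. Edema volume inhibition measured 3 h after subplantar formalin (2%, 0.1 mL), and ED50 determined from these doses.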

THP-1 [7] = experiment: Cytotoxicity against LPS and IFN-gamma-stimulated human THP1 cells after 24 hrs; format: functional, cell-based; settings: THP-1, 24 h
In short: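 THP-1 cells, 24-well, in DMEM-F12 with 5% FBS. Compound or DMSO added 15 min before LPS 0.5 µg/mL plus IFN-γ 150 U/mL. After 24 h, LDH release (fraction of Triton-lysed value, OD 490) and MTT were read. EC50 taken from curves of at least three independent experiments; the lower of the two assay values was reported.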

Rattus norvegicus [8] = experiment: Antiinflammatory activity in Wistar albino rat acute inflammatory model assessed as inhibition of formalin-induced paw edema at 20 mg/kg, po administered 1 hr before formalin challenge measured after 3 hrs by plethysmometer relative to control; format: functional; set-up: scale not given: the % may be the effect or the level left; in short: as §2
Rattus norvegicus [9] = experiment: Antiinflammatory activity in Wistar albino rat sub-acute inflammatory model assessed as inhibition of formalin-induced paw edema at 20 mg/kg, po administered daily for 7 days by plethysmometer relative to control; format: functional; settings: 168 h
In short: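 Rats dosed orally at 20 mg/kg daily for 7 consecutive days. 0.1 mL 2% formalin given subplantar in left hind paw under light ether 1 h after the first oral dose, with a second injection on day 3. Paw edema weight (g) measured on day 8. % inhibition = (control − treated)/control ×100. Groups of five.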

THP-1 [10] = experiment: Inhibition of MCP1 release in human THP1 cells after 24 hrs by ELISA; format: functional, cell-based
In short: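 THP-1 cells pretreated 15 min with compound, then stimulated with LPS 0.5 µg/mL plus IFN-γ 150 U/mL. After 24 h, MCP-1 (ng/mL) measured in cell-free medium by ELISA.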

Rattus norvegicus [11] = experiment: Antiinflammatory activity in Wistar albino rat acute inflammatory model assessed as inhibition of formalin-induced paw edema at 20 mg/kg, po administered 1 hr before formalin challenge measured after 4 hrs by plethysmometer relative to control; format: functional; set-up: scale not given: the % may be the effect or the level left; in short: as §2
[12] = Acute toxicity in po dosed Swiss albino mouse after 24 hrs; format: organism-based; settings: in vivo, read-out: ALD50
In short: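 Four groups of five Swiss albino mice (20–30 g), fasted 24 h beforehand, given compounds orally at graded doses of 0–300 mg/kg. Mortality recorded at each dose level after 24 h to estimate the acute lethal dose (ALD50).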

HL-60 = experiment: Inhibition of phagocyte respiratory burst in human HL60 cells after 6 to 7 days by luminol-induced chemiluminescence; format: functional, cell-based
In short: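 HL-60 cells differentiated 6–7 days in DMEM-F12 with 10% FBS and 1.3% DMSO, washed into serum-free, phenol red-free medium, then held 30 min at 37 °C before compound or DMSO was added. Luminol injected, 7.5 min baseline recorded, then FMLP injected (final 1 µM; luminol 5 mM; DMSO 0.5%). Chemiluminescence recorded 30 min at 37 °C; read-out was area under the curve.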

Rattus norvegicus [13] = experiment: Gastrointestinal toxicity in Wistar albino rat assessed as hyperemia at 100 mg/kg/day, po administered twice daily for 3 days; format: organism-based; set-up: route oral; settings: in vivo, 72 h; in short: as §1
[14] = target: T1, Prostaglandin G/H synthase 1 (Ovis aries) (UniProt P05979); experiment: Inhibition of ovine COX1 at 10 uM
T1 sequence (whole entry): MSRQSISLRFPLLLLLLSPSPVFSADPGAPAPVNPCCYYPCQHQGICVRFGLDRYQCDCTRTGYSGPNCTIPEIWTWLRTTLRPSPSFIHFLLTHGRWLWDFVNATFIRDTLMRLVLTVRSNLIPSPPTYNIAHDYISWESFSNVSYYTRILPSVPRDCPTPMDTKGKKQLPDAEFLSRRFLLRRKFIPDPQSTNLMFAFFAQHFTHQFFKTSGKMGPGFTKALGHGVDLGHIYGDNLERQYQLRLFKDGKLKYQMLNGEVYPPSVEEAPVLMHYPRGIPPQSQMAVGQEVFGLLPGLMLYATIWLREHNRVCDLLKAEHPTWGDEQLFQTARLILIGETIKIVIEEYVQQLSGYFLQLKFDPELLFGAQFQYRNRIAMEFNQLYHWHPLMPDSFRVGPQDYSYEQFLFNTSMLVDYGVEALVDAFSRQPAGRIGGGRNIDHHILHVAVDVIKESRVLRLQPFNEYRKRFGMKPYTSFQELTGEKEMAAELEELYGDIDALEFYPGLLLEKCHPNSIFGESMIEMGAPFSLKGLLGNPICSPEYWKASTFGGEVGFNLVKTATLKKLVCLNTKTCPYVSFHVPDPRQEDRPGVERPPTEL
In short: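 Kit assay with ovine COX-1, run per manufacturer's protocol. Read-out was percent inhibition of prostaglandin production, with compound at 10 µM and three experiments.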

SH-SY5Y [15] = experiment: Neuroprotective activity in human SH-SY5Y cells assessed as inhibition of LPS, IFN-gamma-stimulated THP1 cellular supernatant-induced cytotoxicity after 72 hrs by LDH assay; format: functional, cell-based
In short: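 SH-SY5Y cells plated 24 h, then medium replaced with supernatant from THP-1 cells stimulated with LPS + IFN-γ for 48 h. Compound added directly to the SH-SY5Y cells at the time of transfer. Cell death measured by LDH release after 72 h; 4–6 independent experiments.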

SH-SY5Y [16] = experiment: Neuroprotective activity in human SH-SY5Y cells assessed as inhibition of H2O2-induced cytotoxicity after 72 hrs by LDH assay; format: functional, cell-based
In short: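 SH-SY5Y cells plated in DMEM-F12 with 5% FBS. After 24 h, medium replaced with medium containing H2O2 (500 µM in methods, 250 µM in figure legend), and compound added directly at that time. Cell death measured by LDH release 72 h later.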

[17] = target: T2, Prostaglandin G/H synthase 2 (Homo sapiens) (UniProt P35354); settings: at 10 µM
T2 sequence (whole entry): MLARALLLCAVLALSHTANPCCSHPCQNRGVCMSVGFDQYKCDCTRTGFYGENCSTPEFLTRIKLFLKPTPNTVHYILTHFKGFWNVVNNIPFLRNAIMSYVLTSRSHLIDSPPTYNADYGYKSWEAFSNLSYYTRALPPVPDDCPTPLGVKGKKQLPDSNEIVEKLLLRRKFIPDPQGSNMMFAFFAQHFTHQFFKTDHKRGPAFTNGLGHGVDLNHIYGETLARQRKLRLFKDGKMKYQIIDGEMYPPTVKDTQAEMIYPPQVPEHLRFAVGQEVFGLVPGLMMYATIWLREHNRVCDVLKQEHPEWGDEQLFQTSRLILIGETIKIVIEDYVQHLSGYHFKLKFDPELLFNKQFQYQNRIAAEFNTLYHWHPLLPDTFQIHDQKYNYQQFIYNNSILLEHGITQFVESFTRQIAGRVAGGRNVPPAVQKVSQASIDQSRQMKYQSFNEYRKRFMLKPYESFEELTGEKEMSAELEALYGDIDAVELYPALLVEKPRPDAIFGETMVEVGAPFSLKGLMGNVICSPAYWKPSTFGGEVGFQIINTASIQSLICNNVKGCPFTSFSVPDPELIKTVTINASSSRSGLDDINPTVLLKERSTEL

SMILES	IC50 (SH-SY5Y [3]) [µM]	EC50 (THP-1 [7]) [µM]	inhibition (THP-1 [10])	LD50 at 24 h [12] [mg/kg]	also measured
Cc1ccc(-c2cc(C(F)(F)F)nn2-c2ccc(S(N)(=O)=O)cc2)cc1 [CELECOXIB]	5	50	inactive	–	inhibition in vivo at 20 mg/kg (Rattus norvegicus [1]): 54%; Activity (Rattus norvegicus [2]): 0%; Activity (Rattus norvegicus [4]): 50%; Activity (Rattus norvegicus [5]): 41%; ED50 (Rattus norvegicus [6]): 14.3 mg/kg; Activity (Rattus norvegicus [8]): 60%; inhibition in vivo at 20 mg/kg (Rattus norvegicus [9]): 50%; Activity (Rattus norvegicus [11]): 68%
CCCN1C(=O)S/C(=C\c2cn(-c3ccccc3)nc2-c2ccc(Cl)cc2)C1=O	–	> 100	inactive	> 300	–
O=C1S/C(=C\c2cn(-c3ccccc3)nc2-c2ccccc2)C(=O)N1Cc1ccc(Cl)cc1	80	50	inactive	> 300	–
COc1ccc2c(c1)c(CC(=O)O)c(C)n2C(=O)c1ccc(Cl)cc1 [INDOMETHACIN]	–	–	–	–	Activity (Rattus norvegicus [2]): 100%
O=C1S/C(=C\c2cn(-c3ccccc3)nc2-c2ccccc2)C(=O)N1Cc1ccccc1	–	> 100	inactive	> 300	–
O=C1S/C(=C\c2cn(-c3ccccc3)nc2-c2ccc(Cl)cc2)C(=O)N1Cc1ccc(Cl)cc1	–	4	inactive	> 300	–
O=C1S/C(=C\c2cn(-c3ccccc3)nc2-c2ccc(Cl)cc2)C(=O)N1Cc1cccc(Br)c1	8	5	inactive	> 300	–
O=C1NC(=O)/C(=C/c2cn(-c3ccccc3)nc2-c2ccc(Cl)cc2)S1	–	> 100	inactive	> 300	inhibition in vivo at 20 mg/kg (Rattus norvegicus [1]): 44%; Activity (Rattus norvegicus [4]): 50%; Activity (Rattus norvegicus [5]): 41%; ED50 (Rattus norvegicus [6]): 13 mg/kg; Activity (Rattus norvegicus [8]): 74%; inhibition in vivo at 20 mg/kg (Rattus norvegicus [9]): 42%; IC50 (HL-60): 0.8 µM; Activity (Rattus norvegicus [11]): 74%
O=C1NC(=O)/C(=C/c2cn(-c3ccccc3)nc2-c2ccccc2)S1	–	50	inactive	> 300	inhibition in vivo at 20 mg/kg (Rattus norvegicus [1]): 53%; Activity (Rattus norvegicus [4]): 38%; Activity (Rattus norvegicus [5]): 35%; ED50 (Rattus norvegicus [6]): 21.3 mg/kg; Activity (Rattus norvegicus [8]): 43%; inhibition in vivo at 20 mg/kg (Rattus norvegicus [9]): 53%; IC50 (HL-60): 8 µM; Activity (Rattus norvegicus [11]): 43%
CCCN1C(=O)S/C(=C\c2cn(-c3ccccc3)nc2-c2ccccc2)C1=O	–	> 100	inactive	> 300	–
O=C1S/C(=C\c2cn(-c3ccccc3)nc2-c2ccccc2)C(=O)N1Cc1cccc(Br)c1	–	> 100	inactive	> 300	–
O=C1S/C(=C\c2cn(-c3ccccc3)nc2-c2ccc(Cl)cc2)C(=O)N1Cc1ccccc1	8	1	inactive	> 300	–
C=CCN1C(=O)S/C(=C\c2cn(-c3ccccc3)nc2-c2ccccc2)C1=O	50	> 100	inactive	> 300	–
C=CCN1C(=O)S/C(=C\c2cn(-c3ccccc3)nc2-c2ccc(Cl)cc2)C1=O	10	120	inactive	> 300	Activity (Rattus norvegicus [13]): Non-toxic; inhibition in vivo at 20 mg/kg (Rattus norvegicus [1]): 50%; Activity (Rattus norvegicus [2]): 0%; inhibition [14]: 26.5%; Activity (Rattus norvegicus [4]): 63%; Activity (Rattus norvegicus [5]): 53%; inhibition (SH-SY5Y [15]): inactive; ED50 (Rattus norvegicus [6]): 15.4 mg/kg; inhibition (SH-SY5Y [16]): inactive; inhibition [17]: 13.6%; Activity (Rattus norvegicus [8]): 72%; inhibition in vivo at 20 mg/kg (Rattus norvegicus [9]): 47%; Activity (Rattus norvegicus [11]): 66%
